# The source made the active and inactive calls. No cut-off for these calls is given here.
# Assays:
# [1] = Drug uptake in human HeLa cells at early mitotic phase expressing N-terminal hmAG1-tagged recombinant fluorescent KSP at 20 uM after 20 mins by fluorescence microscopic analysis
# [2] = Drug uptake in monoastral mitotic human HeLa cells expressing N-terminal hmAG1-tagged recombinant fluorescent KSP at 40 uM after 20 mins by fluorescence microscopic analysis; assay type: ADME, cell-based
# Outline: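 HeLa cells stably expressing KSP fused at its N-terminus to hmAG1 were treated in mitosis with 40 µM probe for 20 min at 37 °C. Live-cell fluorescence microscopy compared probe signal with the fluorescent KSP signal in monoastral mitotic cells.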
# [3] = molecular target: T1, Kinesin-like protein KIF11 (Homo sapiens, UniProt P52732); experiment: Inhibition of microtubule-stimulated kinesin spindle protein motor domain (unknown origin) ATPase activity preincubated for 20 mins followed by ATP addition measured after 15 mins by kinase-glo based luciferase reporter gene assay
# T1 sequence (P52732 whole entry): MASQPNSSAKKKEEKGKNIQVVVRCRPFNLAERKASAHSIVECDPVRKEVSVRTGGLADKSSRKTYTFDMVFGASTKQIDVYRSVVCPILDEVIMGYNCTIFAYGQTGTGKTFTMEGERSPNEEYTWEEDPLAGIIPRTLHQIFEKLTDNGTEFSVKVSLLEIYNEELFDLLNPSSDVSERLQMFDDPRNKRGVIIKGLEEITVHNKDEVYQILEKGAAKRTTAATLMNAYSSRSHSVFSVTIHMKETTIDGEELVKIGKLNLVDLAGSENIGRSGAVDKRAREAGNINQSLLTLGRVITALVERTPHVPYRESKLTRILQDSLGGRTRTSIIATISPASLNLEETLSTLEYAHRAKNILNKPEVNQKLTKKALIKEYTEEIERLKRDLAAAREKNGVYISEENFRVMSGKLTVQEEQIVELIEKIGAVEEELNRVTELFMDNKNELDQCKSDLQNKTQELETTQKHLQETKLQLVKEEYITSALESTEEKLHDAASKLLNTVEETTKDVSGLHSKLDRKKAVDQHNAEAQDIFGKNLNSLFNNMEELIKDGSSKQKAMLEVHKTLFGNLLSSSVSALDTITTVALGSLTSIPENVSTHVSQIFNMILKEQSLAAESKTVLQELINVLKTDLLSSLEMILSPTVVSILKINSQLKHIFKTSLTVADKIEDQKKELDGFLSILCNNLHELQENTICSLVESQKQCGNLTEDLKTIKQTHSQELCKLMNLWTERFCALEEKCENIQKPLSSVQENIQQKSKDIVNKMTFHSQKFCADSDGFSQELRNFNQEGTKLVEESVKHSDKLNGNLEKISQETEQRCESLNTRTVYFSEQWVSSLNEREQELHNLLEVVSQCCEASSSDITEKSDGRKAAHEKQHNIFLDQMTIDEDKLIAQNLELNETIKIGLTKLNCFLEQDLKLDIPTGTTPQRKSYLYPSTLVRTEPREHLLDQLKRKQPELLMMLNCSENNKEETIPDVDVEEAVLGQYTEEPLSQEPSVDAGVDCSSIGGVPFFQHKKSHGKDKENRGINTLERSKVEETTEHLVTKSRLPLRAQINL
# Outline: (§1)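 Inhibition of microtubule-activated KSP ATPase activity was measured in vitro. IC50 values come from three independent experiments. Percent inhibition was also measured at 20 µM.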
# [4] = molecular target: T2, Kinesin-like protein KIF11 (Homo sapiens) (UniProt P52732); experiment: Inhibition of hmAG1-fused kinesin spindle protein (unknown origin) ATPase activity expressed in human HeLa cells assessed as prometaphase with monopolar spindles at 40 uM after 4 hrs by DAPI staining based fluorescence microscopy relative to control; assay type: cell-based
# T2 sequence (whole entry): T1 sequence (P52732 whole entry)
# Outline: (§2)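 Synchronized HeLa cells were given compound as they entered M phase and cultured 4 h at 37 °C. Cells were fixed and immunostained for α-tubulin and KSP, with DAPI for chromosomes. The relative mitotic index was averaged over two independent experiments. Mitotic phenotypes, such as prometaphase with monopolar spindles, were scored as a percentage of mitotic cells.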
# [5] = molecular target: T2, Kinesin-like protein KIF11 (Homo sapiens); experiment: Inhibition of hmAG1-fused kinesin spindle protein (unknown origin) ATPase activity expressed in human HeLa cells assessed as irregular accumulation of KSP in central region of mitotic cells at 40 uM after 4 hrs by DAPI staining based fluorescence microscopy; assay type: cell-based
# [6] = Solubility of the compound in DMEM medium at >50 uM by microscopic analysis; assay type: physicochemical
# Outline: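 During the 4 h mitotic assay in synchronized HeLa cells, the culture medium was inspected by microscopy for deposits of insoluble compound across the tested concentrations.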
# [7] = Growth inhibition of human HeLa cells after 72 hrs by MTS assay; assay type: functional
# Outline: (§3)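 Proliferation of HeLa and A549 cells was measured by MTS assay. GI50 values, or percent growth inhibition at a single concentration (30 µM), come from at least three independent experiments.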
# [8] = Growth inhibition of human A549 cells after 72 hrs by MTS assay; assay type: functional; settings: A549, 72 h
# Outline: as §3
# [9] = Drug uptake in human HeLa cells at G2 phase expressing N-terminal hmAG1-tagged recombinant fluorescent KSP at 20 uM after 20 mins by fluorescence microscopic analysis
# [10] = Drug uptake in cytoplasm of human HeLa cells expressing hmAG1-conjugated alpha-tubulin at 20 uM after 20 mins by fluorescence microscopic analysis; assay type: ADME, cell-based
# Outline: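 Live HeLa cells expressing hmAG1-conjugated α-tubulin (cytoplasm marker) or histone H2B (nucleus marker) were incubated with 20 µM probe for 20 min at 37 °C. Probe localization was imaged by live-cell fluorescence microscopy.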
# [11] = molecular target: T2, Kinesin-like protein KIF11 (Homo sapiens); experiment: Inhibition of hmAG1-fused kinesin spindle protein (unknown origin) ATPase activity expressed in human HeLa cells assessed as accumulation of mitotic cells after 4 hrs by DAPI staining based fluorescence microscopy; assay type: cell-based
# Outline: as §2
# [12] = molecular target: T2, Kinesin-like protein KIF11 (Homo sapiens); experiment: Inhibition of microtubule-stimulated kinesin spindle protein motor domain (unknown origin) ATPase activity at 20 uM preincubated for 20 mins followed by ATP addition measured after 15 mins by kinase-glo based luciferase reporter gene assay
# Outline: as §1
# [13] = Growth inhibition of human A549 cells at 30 uM after 72 hrs by MTS assay; assay type: functional; settings: A549, 72 h, read-out: GI
# Outline: as §3
SMILES,Drug uptake [1],Drug uptake [2],IC50 [3] [µM],inhibition [4] [%],inhibition [5],solubility [6],GI50 [7] [µM],GI50 [8] [µM],Drug uptake [9],Drug uptake [10],inhibition [11],inhibition [12] [%],inhibition of growth at 30 µM [13] [%]
FC(F)(F)c1ccc(-c2ccc(-c3cn4ccc[n+]4[n-]3)cc2)cc1,Active,Active,6.8,63,Active,Insoluble,19,22,Active,Active,Dose-dependent effect,–,–
FC(F)(F)c1ccc(-c2cn3ccc[n+]3[n-]2)cc1,–,–,> 20,–,–,–,25,> 30,–,–,–,34,6

# — ChEMBL document CHEMBL3868601, “Functional 1,3a,6a-triazapentalene scaffold: Design of fluorescent probes for kinesin spindle protein (KSP)” (Bioorg Med Chem Lett, 2016)
